Key:
[1] = molecular target: T1, Angiopoietin-1 receptor (Homo sapiens, UniProt Q02763); assay: Inhibition of Tie2
[2] = molecular target: T1, Angiopoietin-1 receptor; assay: Inhibition of Tie2 at 10 uM
[3] = molecular target: Platelet-derived growth factor receptor alpha (Homo sapiens, UniProt P16234); assay: Inhibition of PDGFRalpha
[4] = molecular target: Insulin receptor (Homo sapiens, UniProt P06213); assay: Inhibition of INSR
[5] = test system: Mus musculus; assay: Inhibition of bFGF-stimulated angiogenesis in Matrigel mouse model at 25 mg/kg, po after 6 days; format: functional; conditions: 144 h
Procedure, shortened: (§1)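 Mice bear Matrigel plugs in which angiogenesis is driven by bFGF; compound given as two doses. Control groups are untreated bFGF mice and mice without bFGF. Animals are killed after 6 days, and the heme content of the Matrigel plug is measured as the angiogenesis read-out.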

[6] = molecular target: MAP kinase p38 (Homo sapiens, UniProt O15264+Q15759+Q16539+P53778); assay: Inhibition of mitogen-activated protein kinase p38; format: protein assay
[7] = molecular target: RAC-alpha serine/threonine-protein kinase (Homo sapiens, UniProt P31749); assay: Inhibition of AKT1
[8] = test system: Mus musculus; assay: Inhibition of bFGF-stimulated angiogenesis in Matrigel mouse model at 50 mg/kg, po after 6 days; format: functional; conditions: 144 h; procedure, shortened: as §1
[9] = molecular target: Cyclin-dependent kinase 2 (Homo sapiens, UniProt P24941); assay: Inhibition of CDK2
[10] = molecular target: Macrophage colony-stimulating factor 1 receptor (Homo sapiens, UniProt P07333)
[11] = molecular target: Fibroblast growth factor receptor 1 (Homo sapiens, UniProt P11362); assay: Inhibition of FGFR1
Sequence of Fibroblast growth factor receptor 1 (P11362 whole entry): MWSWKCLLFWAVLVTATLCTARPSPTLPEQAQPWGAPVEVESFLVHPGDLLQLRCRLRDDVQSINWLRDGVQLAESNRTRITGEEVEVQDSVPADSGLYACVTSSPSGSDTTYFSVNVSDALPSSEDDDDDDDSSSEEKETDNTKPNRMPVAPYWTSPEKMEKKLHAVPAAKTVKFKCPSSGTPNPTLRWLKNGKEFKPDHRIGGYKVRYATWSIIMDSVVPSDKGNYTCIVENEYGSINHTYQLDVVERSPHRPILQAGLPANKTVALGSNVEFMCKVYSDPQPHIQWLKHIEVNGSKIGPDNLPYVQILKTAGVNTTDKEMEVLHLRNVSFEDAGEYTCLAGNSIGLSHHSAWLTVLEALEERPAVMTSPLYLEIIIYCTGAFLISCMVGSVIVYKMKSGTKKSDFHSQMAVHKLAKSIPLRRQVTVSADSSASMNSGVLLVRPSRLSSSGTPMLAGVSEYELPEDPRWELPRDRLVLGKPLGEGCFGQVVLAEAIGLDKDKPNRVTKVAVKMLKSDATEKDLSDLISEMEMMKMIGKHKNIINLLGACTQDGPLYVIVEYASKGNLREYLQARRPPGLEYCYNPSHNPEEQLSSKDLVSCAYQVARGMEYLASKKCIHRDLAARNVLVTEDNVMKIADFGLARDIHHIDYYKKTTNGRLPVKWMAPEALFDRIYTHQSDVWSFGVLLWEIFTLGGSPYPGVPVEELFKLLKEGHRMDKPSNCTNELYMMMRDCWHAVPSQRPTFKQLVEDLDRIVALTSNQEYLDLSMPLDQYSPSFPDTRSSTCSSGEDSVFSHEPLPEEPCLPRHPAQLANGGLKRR

[12] = molecular target: T2, Receptor-type tyrosine-protein kinase FLT3 (Homo sapiens, UniProt P36888); assay: Inhibition of FLT3
T2 sequence (P36888 whole entry): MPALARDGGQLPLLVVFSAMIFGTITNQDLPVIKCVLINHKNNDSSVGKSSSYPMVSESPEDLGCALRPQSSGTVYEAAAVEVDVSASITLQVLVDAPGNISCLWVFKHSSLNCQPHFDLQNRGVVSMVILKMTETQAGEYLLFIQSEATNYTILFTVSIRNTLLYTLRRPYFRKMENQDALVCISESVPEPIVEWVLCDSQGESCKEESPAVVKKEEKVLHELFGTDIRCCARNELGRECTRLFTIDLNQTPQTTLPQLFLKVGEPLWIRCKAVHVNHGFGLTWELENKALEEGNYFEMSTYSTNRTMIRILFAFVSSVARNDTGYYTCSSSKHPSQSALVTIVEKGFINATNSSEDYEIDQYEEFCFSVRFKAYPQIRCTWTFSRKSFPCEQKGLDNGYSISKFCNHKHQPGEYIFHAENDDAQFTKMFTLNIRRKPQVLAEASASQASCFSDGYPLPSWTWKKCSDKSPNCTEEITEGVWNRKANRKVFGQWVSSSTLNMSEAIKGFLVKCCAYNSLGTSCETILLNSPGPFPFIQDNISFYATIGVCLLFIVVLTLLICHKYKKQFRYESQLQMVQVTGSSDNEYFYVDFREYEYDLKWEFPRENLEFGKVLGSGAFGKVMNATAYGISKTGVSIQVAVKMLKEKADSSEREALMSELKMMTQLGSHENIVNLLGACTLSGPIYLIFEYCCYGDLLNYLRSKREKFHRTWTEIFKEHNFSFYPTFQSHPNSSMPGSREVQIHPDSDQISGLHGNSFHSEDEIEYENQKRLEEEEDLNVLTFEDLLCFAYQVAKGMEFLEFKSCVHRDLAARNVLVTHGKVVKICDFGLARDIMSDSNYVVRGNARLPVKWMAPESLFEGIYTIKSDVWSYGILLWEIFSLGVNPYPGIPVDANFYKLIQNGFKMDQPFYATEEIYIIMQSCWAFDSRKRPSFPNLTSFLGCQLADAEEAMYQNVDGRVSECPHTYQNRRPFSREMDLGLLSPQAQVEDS

[13] = molecular target: Platelet-derived growth factor receptor beta (Homo sapiens, UniProt P09619); assay: Inhibition of PDGFRbeta
[14] = molecular target: Hepatocyte growth factor receptor (Homo sapiens, UniProt P08581); assay: Inhibition of MET
[15] = molecular target: Protein kinase C beta type (Homo sapiens, UniProt P05771); assay: Inhibition of PKCbeta1
[16] = molecular target: Mast/stem cell growth factor receptor Kit (Homo sapiens, UniProt P10721); assay: Inhibition of KIT
[17] = Inhibition of GSK3; parameters: species or system Homo sapiens
[18] = molecular target: T3, TGF-beta receptor type-1 (Homo sapiens, UniProt P36897)
T3 sequence (P36897 whole entry): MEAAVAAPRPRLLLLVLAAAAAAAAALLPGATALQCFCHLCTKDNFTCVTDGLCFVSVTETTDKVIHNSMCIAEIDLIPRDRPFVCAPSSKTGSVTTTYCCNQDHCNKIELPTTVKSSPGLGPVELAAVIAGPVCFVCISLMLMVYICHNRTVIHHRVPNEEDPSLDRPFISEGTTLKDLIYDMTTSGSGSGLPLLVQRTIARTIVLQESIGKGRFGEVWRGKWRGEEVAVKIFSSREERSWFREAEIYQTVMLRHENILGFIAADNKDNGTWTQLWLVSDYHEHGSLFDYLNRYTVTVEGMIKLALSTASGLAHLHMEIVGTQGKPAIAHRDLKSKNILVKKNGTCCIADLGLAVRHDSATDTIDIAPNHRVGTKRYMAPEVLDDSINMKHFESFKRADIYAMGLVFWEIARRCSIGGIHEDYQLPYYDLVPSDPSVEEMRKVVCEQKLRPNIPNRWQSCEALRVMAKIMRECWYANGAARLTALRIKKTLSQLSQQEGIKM

[19] = molecular target: Vascular endothelial growth factor receptor 2 (Homo sapiens, UniProt P35968); assay: Inhibition of VEGFR2
Sequence of Vascular endothelial growth factor receptor 2 (P35968 whole entry): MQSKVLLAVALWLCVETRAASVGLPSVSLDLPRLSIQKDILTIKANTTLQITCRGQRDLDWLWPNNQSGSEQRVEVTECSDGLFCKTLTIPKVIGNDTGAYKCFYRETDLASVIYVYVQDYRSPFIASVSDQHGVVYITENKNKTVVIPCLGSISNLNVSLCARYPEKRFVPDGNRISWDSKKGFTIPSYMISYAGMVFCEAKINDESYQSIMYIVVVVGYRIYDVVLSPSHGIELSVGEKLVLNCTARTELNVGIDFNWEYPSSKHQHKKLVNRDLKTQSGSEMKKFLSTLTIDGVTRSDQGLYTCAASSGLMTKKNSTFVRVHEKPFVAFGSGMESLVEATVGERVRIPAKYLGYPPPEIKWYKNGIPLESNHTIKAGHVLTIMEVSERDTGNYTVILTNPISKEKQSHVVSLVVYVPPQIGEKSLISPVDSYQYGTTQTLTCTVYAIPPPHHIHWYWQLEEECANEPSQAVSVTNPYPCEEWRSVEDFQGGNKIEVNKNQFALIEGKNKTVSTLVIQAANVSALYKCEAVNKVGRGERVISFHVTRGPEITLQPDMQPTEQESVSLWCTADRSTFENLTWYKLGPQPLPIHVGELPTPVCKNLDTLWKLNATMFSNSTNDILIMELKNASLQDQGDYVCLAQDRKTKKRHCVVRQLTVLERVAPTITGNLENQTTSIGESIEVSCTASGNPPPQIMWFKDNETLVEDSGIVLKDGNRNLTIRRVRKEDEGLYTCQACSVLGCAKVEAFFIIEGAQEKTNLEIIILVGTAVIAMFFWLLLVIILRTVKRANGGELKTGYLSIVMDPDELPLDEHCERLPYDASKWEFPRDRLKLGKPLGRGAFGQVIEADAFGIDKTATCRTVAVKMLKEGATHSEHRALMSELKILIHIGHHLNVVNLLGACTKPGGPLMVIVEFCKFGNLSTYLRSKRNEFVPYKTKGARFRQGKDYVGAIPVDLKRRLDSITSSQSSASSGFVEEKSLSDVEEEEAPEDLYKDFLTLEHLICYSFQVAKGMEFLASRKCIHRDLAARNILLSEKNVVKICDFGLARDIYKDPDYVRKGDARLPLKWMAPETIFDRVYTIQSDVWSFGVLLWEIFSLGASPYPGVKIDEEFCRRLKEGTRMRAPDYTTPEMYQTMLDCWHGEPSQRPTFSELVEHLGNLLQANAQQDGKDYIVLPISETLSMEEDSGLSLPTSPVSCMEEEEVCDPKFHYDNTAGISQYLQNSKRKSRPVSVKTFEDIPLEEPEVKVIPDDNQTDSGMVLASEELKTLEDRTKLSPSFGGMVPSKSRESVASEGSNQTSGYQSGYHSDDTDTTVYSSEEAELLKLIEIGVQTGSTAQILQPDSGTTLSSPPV

[20] = molecular target: Insulin-like growth factor 1 receptor (Homo sapiens, UniProt P08069); assay: Inhibition of IGFR1
[21] = molecular target: Tyrosine-protein kinase ABL1 (Homo sapiens, UniProt P00519); assay: Inhibition of Abl kinase

T1 sequence (Q02763 whole entry): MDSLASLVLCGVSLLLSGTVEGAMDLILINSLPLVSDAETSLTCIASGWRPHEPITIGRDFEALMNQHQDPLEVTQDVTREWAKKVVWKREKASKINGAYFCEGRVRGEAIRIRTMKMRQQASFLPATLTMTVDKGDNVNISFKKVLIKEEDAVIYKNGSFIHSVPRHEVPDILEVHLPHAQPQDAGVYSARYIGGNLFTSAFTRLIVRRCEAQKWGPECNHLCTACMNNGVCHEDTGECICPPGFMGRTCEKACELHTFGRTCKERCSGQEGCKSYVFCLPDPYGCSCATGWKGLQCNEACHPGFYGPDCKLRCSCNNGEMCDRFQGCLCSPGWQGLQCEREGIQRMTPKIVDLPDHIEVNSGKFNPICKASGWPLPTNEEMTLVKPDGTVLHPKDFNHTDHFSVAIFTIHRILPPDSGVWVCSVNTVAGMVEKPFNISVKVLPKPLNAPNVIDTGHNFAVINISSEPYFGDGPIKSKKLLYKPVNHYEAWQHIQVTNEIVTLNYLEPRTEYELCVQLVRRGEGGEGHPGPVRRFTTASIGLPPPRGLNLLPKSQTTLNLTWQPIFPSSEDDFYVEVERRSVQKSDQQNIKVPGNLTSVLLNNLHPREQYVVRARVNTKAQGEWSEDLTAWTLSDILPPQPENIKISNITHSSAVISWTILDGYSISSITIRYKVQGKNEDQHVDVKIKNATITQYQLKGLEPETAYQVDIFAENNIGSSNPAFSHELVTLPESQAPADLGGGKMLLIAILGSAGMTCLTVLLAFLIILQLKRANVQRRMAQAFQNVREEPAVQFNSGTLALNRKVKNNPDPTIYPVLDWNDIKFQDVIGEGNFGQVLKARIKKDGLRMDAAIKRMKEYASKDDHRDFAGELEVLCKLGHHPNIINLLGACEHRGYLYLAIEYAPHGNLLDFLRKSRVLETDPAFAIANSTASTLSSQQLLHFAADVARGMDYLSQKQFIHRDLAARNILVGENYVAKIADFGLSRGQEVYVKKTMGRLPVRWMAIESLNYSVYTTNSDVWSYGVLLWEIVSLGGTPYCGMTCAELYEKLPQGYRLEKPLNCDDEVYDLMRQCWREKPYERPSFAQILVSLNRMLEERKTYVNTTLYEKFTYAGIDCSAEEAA
Sequence of Insulin receptor (P06213 28-758 limits assumed): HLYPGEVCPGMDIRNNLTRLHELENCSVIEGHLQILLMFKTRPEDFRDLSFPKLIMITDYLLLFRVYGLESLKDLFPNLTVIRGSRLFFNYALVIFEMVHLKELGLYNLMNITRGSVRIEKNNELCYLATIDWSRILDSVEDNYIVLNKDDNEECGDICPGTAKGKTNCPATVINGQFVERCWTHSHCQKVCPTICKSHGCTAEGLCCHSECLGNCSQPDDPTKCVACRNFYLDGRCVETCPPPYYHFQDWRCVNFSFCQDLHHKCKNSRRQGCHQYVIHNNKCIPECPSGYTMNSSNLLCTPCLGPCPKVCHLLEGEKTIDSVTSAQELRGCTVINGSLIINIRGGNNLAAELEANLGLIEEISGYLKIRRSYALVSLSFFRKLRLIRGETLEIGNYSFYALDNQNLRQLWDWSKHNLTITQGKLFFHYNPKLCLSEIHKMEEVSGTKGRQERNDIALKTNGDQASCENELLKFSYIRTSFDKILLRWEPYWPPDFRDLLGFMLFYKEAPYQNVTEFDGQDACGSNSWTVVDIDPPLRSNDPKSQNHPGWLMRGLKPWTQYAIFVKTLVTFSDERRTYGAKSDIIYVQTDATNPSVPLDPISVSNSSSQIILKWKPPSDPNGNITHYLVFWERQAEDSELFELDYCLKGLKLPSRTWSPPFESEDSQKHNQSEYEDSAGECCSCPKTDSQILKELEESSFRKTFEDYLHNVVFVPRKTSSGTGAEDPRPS
Sequence of Insulin receptor (P06213 763-1382 limits assumed): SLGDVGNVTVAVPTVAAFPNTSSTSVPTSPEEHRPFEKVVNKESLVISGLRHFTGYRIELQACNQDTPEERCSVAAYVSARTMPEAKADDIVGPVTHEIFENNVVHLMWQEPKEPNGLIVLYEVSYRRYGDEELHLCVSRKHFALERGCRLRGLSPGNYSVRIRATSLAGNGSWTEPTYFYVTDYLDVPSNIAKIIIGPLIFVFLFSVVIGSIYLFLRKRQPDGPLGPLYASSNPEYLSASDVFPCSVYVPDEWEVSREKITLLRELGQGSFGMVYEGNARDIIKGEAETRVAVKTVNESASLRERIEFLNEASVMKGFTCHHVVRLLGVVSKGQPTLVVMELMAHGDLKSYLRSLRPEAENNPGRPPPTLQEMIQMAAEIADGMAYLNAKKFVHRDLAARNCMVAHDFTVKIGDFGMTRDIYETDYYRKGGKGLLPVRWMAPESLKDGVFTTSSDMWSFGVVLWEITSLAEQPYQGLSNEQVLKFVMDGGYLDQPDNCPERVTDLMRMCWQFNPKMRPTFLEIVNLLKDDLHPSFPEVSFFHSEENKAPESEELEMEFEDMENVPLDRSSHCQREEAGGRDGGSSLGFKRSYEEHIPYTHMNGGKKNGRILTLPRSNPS

| SMILES | IC50 [1] [nM] | other results |
| --- | --- | --- |
| COc1ccc2cc(-c3[nH]c(-c4ccc(S(C)(=O)=O)cc4Cl)nc3-c3ccncc3)ccc2c1 | 59 |  |
| COc1ccc2cc(-c3nc(-c4ccc(S(C)(=O)=O)cc4)[nH]c3-c3ccncc3)ccc2c1 | 250 |  |
| COc1ccc2cc(-c3nc(-c4ccccc4)[nH]c3-c3ccncc3)ccc2c1 |  | inhibition [2]: 60% |
| COc1ccc2cc(-c3[nH]c(-c4ccccc4Br)nc3-c3ccncc3)ccc2c1 | 82 |  |
| COc1ccc2cc(-c3nc(-c4ccccc4Cl)[nH]c3-c3ccncc3)ccc2c1 | 157 |  |
| COc1ccc2cc(-c3c(-c4ccncc4)nc(-c4ccc(SC)cc4C)n3C)ccc2c1 | 335 |  |
| COc1ccc2cc(-c3[nH]c(-c4ccccc4C)nc3-c3ccncc3)ccc2c1 | 387 |  |
| COc1ccc2cc(-c3c(-c4ccncc4)nc(-c4ccc(S(C)(=O)=O)cc4C)n3C)ccc2c1 | 114 |  |
| COc1ccc2cc(-c3nc(-c4ccccc4F)[nH]c3-c3ccncc3)ccc2c1 | 1600 |  |
| COc1ccc2cc(-c3[nH]c(-c4c(Cl)cccc4Cl)nc3-c3ccncc3)ccc2c1 | 78 |  |
| COc1ccc2cc(-c3nc(-c4ccccc4C(C)C)[nH]c3-c3ccncc3)ccc2c1 | 836 |  |
| COc1ccc2cc(-c3[nH]c(-c4ccc([S+](C)[O-])cc4Cl)nc3-c3ccncc3)ccc2c1 (stereo not given) | 51 |  |
| CCc1ccccc1-c1nc(-c2ccc3cc(OC)ccc3c2)c(-c2ccncc2)[nH]1 | 346 |  |
| COc1ccc2cc(-c3c(-c4ccncc4)nc(-c4ccc([S+](C)[O-])cc4C)n3C)ccc2c1 (stereo not given) | 12 | IC50 [3]: > 30000 nM; IC50 [4]: > 30000 nM; inhibition in vivo at 25 mg/kg [5]: 35%; IC50 [6]: 4100 nM; IC50 [7]: > 30000 nM; inhibition in vivo at 50 mg/kg [8]: 80%; IC50 [9]: > 30000 nM; IC50 [10]: 550 nM; IC50 [11]: 9700 nM; IC50 [12]: > 30000 nM; IC50 [13]: > 30000 nM; IC50 [14]: > 30000 nM; IC50 [15]: > 30000 nM; IC50 [16]: > 30000 nM; IC50 [17]: > 30000 nM; IC50 [18]: 296 nM; IC50 [19]: 1500 nM; IC50 [20]: > 30000 nM; IC50 [21]: > 30000 nM |
| COc1ccc2cc(-c3[nH]c(-c4ccc(SC)cc4C)nc3-c3ccncc3)ccc2c1 | 1300 |  |
| COc1ccc2cc(-c3nc(-c4ccc([S@@+](C)[O-])cc4C)[nH]c3-c3ccncc3)ccc2c1 | 22 |  |
| COc1ccc2cc(-c3[nH]c(-c4ccc(SC)cc4Cl)nc3-c3ccncc3)ccc2c1 | 1500 |  |
| COc1ccc2cc(-c3nc(-c4ccc([S+](C)[O-])cc4C)[nH]c3-c3ccncc3)ccc2c1 (stereo not given) | 36 |  |
| COc1ccc2cc(-c3[nH]c(-c4ccc(S(C)(=O)=O)cc4C)nc3-c3ccncc3)ccc2c1 | 40 |  |
| COc1ccc2cc(-c3nc(-c4ccc([S@+](C)[O-])cc4C)[nH]c3-c3ccncc3)ccc2c1 | 95 |  |
| COc1ccc2cc(-c3nc(-c4ccccc4C(F)(F)F)[nH]c3-c3ccncc3)ccc2c1 | 260 |  |

— ChEMBL document CHEMBL1137478, “Optimization of triarylimidazoles for Tie2: influence of conformation on potency” (Bioorg Med Chem Lett, 2007)
